Laboratory results reported in ChEMBL document CHEMBL2146366, “Discovery of microsomal triglyceride transfer protein (MTP) inhibitors with potential for decreased active metabolite load compared to dirlotapide” (Bioorg Med Chem Lett, 2011).
Calls of active or inactive are those of the source. The calls are words filed in the database; no cut-off is given here.

Experiments:
Rattus norvegicus [1] = assay: Antiobesity activity in high fat diet-induced obese Sprague-Dawley rat assessed as reduction of food intake at 10 mg/kg, po administered daily for 3 days relative to dirlotapide; format: functional; design: scale not given: the % may be the effect or the level left
In short: (§1)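 Male Sprague–Dawley rats (~300 g, n = 5 per group) were acclimatized for seven days to a high-fat diet (45% kcal from fat). They received three consecutive daily oral gavage doses 1.5 h before the dark cycle. Vehicle was SEDDS:H2O 10:90, with SEDDS made of Miglyol 812 10%, triacetin 30%, polysorbate 80 20% and Capmul MCM 30%. Food intake was recorded during dosing, and liver TG was measured afterwards, both against vehicle.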

Rattus norvegicus [2] = assay: Antiobesity activity in high fat diet-induced obese Sprague-Dawley rat assessed as reduction of food intake at 10 mg/kg, po qd for 7 days relative to control; format: functional; design: scale not given: the % may be the effect or the level left
In short: (§2)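 Seven-day rat study: once-daily oral dosing at 3, 10 or 30 mg/kg, with 1, 3 and 100 mg/kg also used for one series. Compounds were given as spray-dried dispersions in hydroxypropylmethylcellulose acetate succinate. Food intake, body weight, liver TG and serum ALT were measured against vehicle. Systemic exposure was reported as AUC (ng h/mL). Significance versus vehicle was set at P ≤ 0.05.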

Rattus norvegicus [3] = assay: Antiobesity activity in high fat diet-induced obese Sprague-Dawley rat assessed as reduction of triglyceride accumulation in liver at 10 mg/kg, po administered daily for 3 days relative to control; format: functional; in short: as §1
[4] = AUC in high fat diet-induced obese Sprague-Dawley rat at 30 mg/kg, po qd for 7 days; format: ADME, organism-based; design: dose 30 mg/kg, route oral; conditions: plasma; in short: as §2
Rattus norvegicus [5] = assay: Antiobesity activity in high fat diet-induced obese Sprague-Dawley rat assessed as reduction of food intake at 3 mg/kg, po administered daily for 3 days relative to dirlotapide; format: functional; design: scale not given: the % may be the effect or the level left; in short: as §1
Rattus norvegicus [6] = assay: Antiobesity activity in high fat diet-induced obese Sprague-Dawley rat assessed as reduction of body weight at 3 mg/kg, po qd for 7 days relative to control; format: functional; design: scale not given: the % may be the effect or the level left; in short: as §2
Rattus norvegicus [7] = assay: Antiobesity activity in high fat diet-induced obese Sprague-Dawley rat assessed as reduction of food intake at 3 mg/kg, po qd for 7 days relative to control; format: functional; design: scale not given: the % may be the effect or the level left; in short: as §2
Rattus norvegicus [8] = assay: Drug metabolism in rat assessed as formation of 2-(2'-(6-(2-((4-fluorobenzyl)(methyl)amino)-2-oxo-1-phenylethylcarbamoyl)quinolin-2-ylcarbamoyl)biphenyl-4-yl)-2-methylpropanoic acid at 30 mg/kg, po administered as single dose; format: ADME, organism-based; design: dose 30 mg/kg, route oral; conditions: in vivo
Rattus norvegicus [9] = assay: Antiobesity activity in high fat diet-induced obese Sprague-Dawley rat assessed as reduction in body weight at 3 mg/kg, po administered daily for 3 days relative to dirlotapide; format: functional; design: scale not given: the % may be the effect or the level left
Rattus norvegicus [10] = assay: Antiobesity activity in high fat diet-induced obese Sprague-Dawley rat assessed as reduction of food intake at 10 mg/kg, po administered with 25% SDD formulation daily for 3 days relative to control; format: functional; design: scale not given: the % may be the effect or the level left
In short: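 Three-day oral dosing study in male Sprague–Dawley rats (~300 g, n = 5 per group) fed a high-fat diet (45% kcal from fat). Animals received daily gavage doses 1.5 h before the dark cycle. Compound was given as a spray-dried dispersion made by spray drying compound with hydroxypropylmethylcellulose acetate succinate. Food intake was recorded during dosing and liver TG measured afterwards, both against vehicle.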

Rattus norvegicus [11] = assay: Antiobesity activity in po dosed high fat diet-induced obese Sprague-Dawley rat assessed as reduction of body weight administered daily for 3 days; format: functional; conditions: 72 h, read-out: MED
Rattus norvegicus [12] = assay: Antiobesity activity in high fat diet-induced obese Sprague-Dawley rat assessed as reduction in body weight at 10 mg/kg, po administered daily for 3 days relative to dirlotapide; format: functional; design: scale not given: the % may be the effect or the level left
Rattus norvegicus [13] = assay: Antiobesity activity in high fat diet-induced obese Sprague-Dawley rat assessed as reduction in body weight at 1 mg/kg, po administered daily for 3 days relative to dirlotapide; format: functional; design: scale not given: the % may be the effect or the level left
Rattus norvegicus [14] = assay: Antiobesity activity in high fat diet-induced obese Sprague-Dawley rat assessed as reduction of triglyceride accumulation in liver at 3 mg/kg, po qd for 7 days relative to control; format: functional; design: scale not given: the % may be the effect or the level left; in short: as §2
Rattus norvegicus [15] = assay: Antiobesity activity in high fat diet-induced obese Sprague-Dawley rat assessed as reduction of food intake at 1 mg/kg, po administered daily for 3 days relative to control; format: functional; design: scale not given: the % may be the effect or the level left; in short: as §1
Rattus norvegicus [16] = assay: Toxicity in high fat diet-induced obese Sprague-Dawley rat assessed as change in serum ALT level at 30 mg/kg, po qd for 7 days relative to control; format: organism-based; design: dose 30 mg/kg, route oral; conditions: in vivo, 168 h
In short: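 Seven-day study in high-fat-diet rats. Compound was given once daily by mouth as a spray-dried dispersion, with vehicle controls. Serum ALT was measured alongside food intake, body weight, liver TG and systemic exposure (AUC). ALT is expressed as % change versus vehicle, with significance set at P ≤ 0.05.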

[17] = AUC in high fat diet-induced obese Sprague-Dawley rat at 10 mg/kg, po qd for 7 days; format: ADME, organism-based; design: dose 10 mg/kg, route oral; conditions: plasma; in short: as §2
Rattus norvegicus [18] = assay: Antiobesity activity in po dosed high fat diet-induced obese Sprague-Dawley rat assessed as reduction of food intake administered daily for 3 days; format: functional; conditions: 72 h, read-out: MED; in short: as §1
[19] = AUC in high fat diet-induced obese Sprague-Dawley rat at 3 mg/kg, po qd for 7 days; format: ADME, organism-based; design: dose 3 mg/kg, route oral; conditions: plasma; in short: as §2
Rattus norvegicus [20] = assay: Drug metabolism in rat assessed as formation of N-(2-((4-fluorobenzyl)(methyl)amino)-2-oxo-1-phenylethyl)-2-(4'-(1-hydroxy-2-methylpropan-2-yl)biphenyl-2-ylcarboxamido)quinoline-6-carboxamide at 30 mg/kg, po administered as single dose; format: ADME, organism-based; design: dose 30 mg/kg, route oral; conditions: in vivo
Rattus norvegicus [21] = assay: Antiobesity activity in high fat diet-induced obese Sprague-Dawley rat assessed as reduction of food intake at 30 mg/kg, po administered daily for 3 days relative to control; format: functional; design: scale not given: the % may be the effect or the level left; in short: as §1
Rattus norvegicus [22] = assay: Antiobesity activity in high fat diet-induced obese Sprague-Dawley rat assessed as reduction of triglyceride accumulation in liver at 10 mg/kg, po administered daily for 3 days relative to dirlotapide; format: functional; design: scale not given: the % may be the effect or the level left; in short: as §1
Rattus norvegicus [23] = assay: Antiobesity activity in high fat diet-induced obese Sprague-Dawley rat assessed as reduction of food intake at 100 mg/kg, po administered daily for 3 days relative to dirlotapide; format: functional; design: scale not given: the % may be the effect or the level left; in short: as §1
Rattus norvegicus [24] = assay: Antiobesity activity in high fat diet-induced obese Sprague-Dawley rat assessed as reduction in body weight at 100 mg/kg, po administered daily for 3 days relative to dirlotapide; format: functional; design: scale not given: the % may be the effect or the level left

AUC at 168 h [4]: 65 ng·h/mL | Drug metabolism (Rattus norvegicus [8]): Active | AUC at 168 h [17]: 42 ng·h/mL | AUC at 168 h [19]: 12 ng·h/mL | Drug metabolism (Rattus norvegicus [20]): Active
SMILES: CN(Cc1ccc(F)cc1)C(=O)[C@@H](NC(=O)c1ccc2nc(NC(=O)c3ccccc3-c3ccc(C(C)(C)C)cc3)ccc2c1)c1ccccc1
Activity (Rattus norvegicus [1]): 46% | Activity (Rattus norvegicus [2]): 51% | Activity (Rattus norvegicus [3]): inactive | Activity (Rattus norvegicus [5]): 6% | Activity (Rattus norvegicus [6]): 85% | Activity (Rattus norvegicus [7]): 25% | Activity (Rattus norvegicus [9]): 10% | Activity (Rattus norvegicus [10]): 33% | minimal effective dose (Rattus norvegicus [11]): 3 mg/kg | Activity (Rattus norvegicus [12]): 97% | Activity (Rattus norvegicus [13]): 25% | Activity (Rattus norvegicus [14]): 43% | Activity (Rattus norvegicus [15]): 12% | Activity (Rattus norvegicus [16]): 237% | minimal effective dose (Rattus norvegicus [18]): 3 mg/kg | Activity (Rattus norvegicus [21]): 41% | Activity (Rattus norvegicus [22]): 120% | Activity (Rattus norvegicus [23]): 35% | Activity (Rattus norvegicus [24]): 75%
